Data set [1] addresses T1, Solute carrier family 22 member 12 (Homo sapiens, UniProt Q96S37).
T1 sequence (Q96S37 whole entry): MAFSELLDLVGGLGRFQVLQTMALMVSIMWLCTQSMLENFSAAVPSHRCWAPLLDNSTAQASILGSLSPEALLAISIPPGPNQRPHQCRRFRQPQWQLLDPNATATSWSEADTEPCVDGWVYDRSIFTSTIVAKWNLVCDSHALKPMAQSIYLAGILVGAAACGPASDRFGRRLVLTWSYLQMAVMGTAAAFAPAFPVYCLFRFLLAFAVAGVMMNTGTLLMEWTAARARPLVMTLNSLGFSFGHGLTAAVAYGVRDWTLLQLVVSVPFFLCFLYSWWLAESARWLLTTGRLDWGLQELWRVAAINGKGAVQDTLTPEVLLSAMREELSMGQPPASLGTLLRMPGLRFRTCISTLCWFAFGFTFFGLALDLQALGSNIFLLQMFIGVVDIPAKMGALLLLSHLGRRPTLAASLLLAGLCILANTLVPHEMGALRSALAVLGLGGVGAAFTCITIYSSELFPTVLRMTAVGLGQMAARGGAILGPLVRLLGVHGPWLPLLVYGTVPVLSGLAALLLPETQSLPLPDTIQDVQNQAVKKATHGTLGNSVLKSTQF
Briefly: Inhibition of human URAT1 expressed in HEK293T cells assessed as reduction in [14C]uric acid uptake preincubated for 15 mins followed by [14C]uric acid addition by liquid scintillation counting method. Type of data set: cell-based.

The subject of data set [2] is Mus musculus. The data set can be described thus: Hypouricemic activity in Kunming mouse model of xanthine/potassium oxonate-induced acute hyperuricemia assessed as decrease in serum uric acid level at 2 mg/kg administered 3 hrs prior to xanthine/potassium oxonate and measured after 6 hrs relative to control. Type of data set: functional. Also noted: scale not given: the % may be the effect or the level left. The settings on record: time 9 hrs. In short, it runs like this: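 Male Kunming mice, hyperuricemia induced by intragastric xanthine plus subcutaneous potassium oxonate (0.2 mL each). […] Groups: normal vehicle, untreated model, active control, test. Serum uric acid measured. Decrease ratio = (model SUA − compound SUA)/(model SUA − vehicle SUA).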

Data set [3] deals with T2, Solute carrier family 2, facilitated glucose transporter member 9 (Homo sapiens, UniProt Q9NRM0).
T2 sequence (Q9NRM0 whole entry): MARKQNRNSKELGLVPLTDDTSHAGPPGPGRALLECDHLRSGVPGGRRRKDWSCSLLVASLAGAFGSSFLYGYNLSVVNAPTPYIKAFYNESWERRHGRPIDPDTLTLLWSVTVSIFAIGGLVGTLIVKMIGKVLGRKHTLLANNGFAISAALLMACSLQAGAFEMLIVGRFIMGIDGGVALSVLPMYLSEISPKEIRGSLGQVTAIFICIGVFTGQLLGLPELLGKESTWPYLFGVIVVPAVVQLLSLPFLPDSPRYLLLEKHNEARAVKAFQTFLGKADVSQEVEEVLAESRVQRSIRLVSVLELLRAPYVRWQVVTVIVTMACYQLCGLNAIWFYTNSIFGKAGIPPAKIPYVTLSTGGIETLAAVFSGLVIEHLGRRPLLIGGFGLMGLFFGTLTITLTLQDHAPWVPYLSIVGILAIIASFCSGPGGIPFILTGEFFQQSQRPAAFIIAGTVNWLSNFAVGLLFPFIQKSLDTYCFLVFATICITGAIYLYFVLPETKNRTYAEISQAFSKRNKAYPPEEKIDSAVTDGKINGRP
Briefly: Inhibition of GLUT9 (unknown origin).

Data set [4] deals with Mus musculus. The data set can be described thus: Potency index, ratio of lesinurad to test compound for hypouricemic activity in Kunming mouse model of xanthine/potassium oxonate-induced acute hyperuricemia assessed as decrease in serum uric acid level at 2 mg/kg administered 3 hrs prior to xanthine/potassium oxonate and measured after 6 hrs. Format: functional.
The nature of data set [5]: Sub-acute toxicity in Kunming mouse assessed as hepatocellular condensation of liver at 50 mg/kg, po administered as single dose every other day for 14 days by H and E staining based assay. Type of data set: organism-based. The settings on record: in vivo, 336 h, time 14 day.
A short description of data set [6]: Sub-acute toxicity in Kunming mouse assessed as edema in proximal tubule at 50 mg/kg, po administered as single dose every other day for 14 days by H and E staining based assay. The settings on record: in vivo, 336 h, time 14 day. Type of data set: organism-based. In short, it runs like this:
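Kunming mice, n = 4 per sex, fasted 12 h. Dosed orally on D0, D2, D4, D6, D8, D10 and D12; controls received an equal volume of vehicle. Weighed before each dose. Killed at D14; heart, liver, spleen, lung and kidney taken for haematoxylin and eosin staining.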

Data set [7] can be described thus: Sub-acute toxicity in Kunming mouse assessed as ballooning degeneration of liver at 50 mg/kg, po administered as single dose every other day for 14 days by H and E staining based assay. Type of data set: organism-based. Conditions: in vivo, 336 h, time 14 day.
A short description of data set [8]: Sub-acute toxicity in Kunming mouse assessed as congestion in hepatic central vein at 50 mg/kg, po administered as single dose every other day for 14 days by H and E staining based assay. Format: organism-based. The settings on record: in vivo, 336 h, time 14 day.
Data set [9] can be described thus: Sub-acute toxicity in Kunming mouse assessed as hydropic degeneration of hepatocytes at 50 mg/kg, po administered as single dose every other day for 14 days by H and E staining based assay. Type of data set: organism-based. The settings on record: in vivo, 336 h, time 14 day.
The nature of data set [10]: Cmax in male Kunming mouse at 50 mg/kg, po by LC-MS/MS analysis. Format: ADME, organism-based. Also noted: route oral, dose 50 mg/kg. Conditions: in vivo. The gist of the method: (§1)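 Male Kunming mice, ten in total, split into five groups; single oral dose in PEG 400/normal saline (70/30, v/v). Blood taken from submandibular or saphenous vein into K2EDTA tubes at 0.25, 0.5, 1, 2, 4, 8, 24, 48, 72 h. Plasma spun at about 4 °C and kept at -70 °C. Acetonitrile precipitation with dexamethasone internal standard, then LC-MS/MS against plasma standard curves.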

Data set [11] in a line: Half-life in male Kunming mouse at 50 mg/kg, po by LC-MS/MS analysis. Type of data set: ADME, organism-based. Conditions: in vivo. The gist of the method: as §1
The nature of data set [12]: Tmax in male Kunming mouse at 50 mg/kg, po by LC-MS/MS analysis. The settings on record: in vivo. Format: ADME, organism-based. The gist of the method:
as §1

Data set [13] can be described thus: AUC (0 to infinity) in male Kunming mouse at 50 mg/kg, po by LC-MS/MS analysis. Type of data set: ADME, organism-based. Also noted: route oral, time infinity, dose 50 mg/kg. The settings on record: in vivo. In short, it runs like this: as §1
Data set [14] is described as follows: MRT (0 to infinity) in male Kunming mouse at 50 mg/kg, po by LC-MS/MS analysis. Type of data set: ADME, organism-based. Conditions: in vivo. In short, it runs like this: as §1
A short description of data set [15]: AUC (0 to t) in male Kunming mouse at 50 mg/kg, po by LC-MS/MS analysis. Type of data set: ADME, organism-based. Also noted: dose 50 mg/kg. Conditions: in vivo. In short, it runs like this: as §1
A short description of data set [16]: Cmax in male Kunming mouse at 2 mg/kg, po by LC-MS/MS analysis. Format: ADME, organism-based. More on the design: route oral, dose 2 mg/kg. Conditions: in vivo. The gist of the method:
as §1

Data set [17] can be described thus: Tmax in male Kunming mouse at 2 mg/kg, po by LC-MS/MS analysis. Format: ADME, organism-based. Conditions: in vivo. The gist of the method: as §1
Data set [18] can be described thus: Half-life in male Kunming mouse at 2 mg/kg, po by LC-MS/MS analysis. Type of data set: ADME, organism-based. The settings on record: in vivo. The gist of the method: as §1
Data set [19] is described as follows: MRT (0 to infinity) in male Kunming mouse at 2 mg/kg, po by LC-MS/MS analysis. Type of data set: ADME, organism-based. Conditions: in vivo. The gist of the method: as §1
The nature of data set [20]: AUC (0 to infinity) in male Kunming mouse at 2 mg/kg, po by LC-MS/MS analysis. Type of data set: ADME, organism-based. Also noted: time infinity, route oral, dose 2 mg/kg. Conditions: in vivo. The gist of the method: as §1
A short description of data set [21]: AUC (0 to t) in male Kunming mouse at 2 mg/kg, po by LC-MS/MS analysis. Type of data set: ADME, organism-based. More on the design: dose 2 mg/kg. Conditions: in vivo. In short, it runs like this: as §1
The nature of data set [22]: Sub-acute toxicity in female Kunming mouse assessed as increase in body weight at 50 mg/kg, po administered once every second day for 14 days. Type of data set: organism-based. The settings on record: in vivo, 336 h, time 14 day.
Data set [23] can be described thus: Sub-acute toxicity in male Kunming mouse assessed as increase in body weight at 50 mg/kg, po administered once every second day for 14 days. Type of data set: organism-based. Conditions: in vivo, 336 h, time 14 day.
Data set [24] is described as follows: Acute toxicity in female Kunming mouse assessed as change in body weight at 500 mg/kg, ig measured for 1 week. Type of data set: organism-based. Conditions: in vivo, po, 168 h, time 1 weeks.
Data set [25] can be described thus: Acute toxicity in Kunming mouse assessed as induction of abnormal behaviors by measuring lethargy at 500 mg/kg, ig. Format: organism-based. The settings on record: in vivo, po.
Data set [26] in a line: Acute toxicity in male Kunming mouse assessed as change in body weight at 500 mg/kg, ig measured for 1 week. Format: organism-based. The settings on record: in vivo, po, 168 h, time 1 weeks.
Data set [27] is described as follows: Acute toxicity in Kunming mouse assessed as induction of abnormal behaviors by measuring clonic convulsion at 500 mg/kg, ig. The settings on record: in vivo, po. Format: organism-based.
Data set [28] in a line: Acute toxicity in Kunming mouse assessed as induction of abnormal behaviors by measuring anorexia at 500 mg/kg, ig. Type of data set: organism-based. The settings on record: in vivo, po.
A short description of data set [29]: Acute toxicity in Kunming mouse assessed as death at 250 mg/kg, ig measured for 1 week relative to control. Format: organism-based. The settings on record: in vivo, po, 168 h, time 1 weeks. In short, it runs like this:
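Kunming mice of 10-12 g, 12 per group (6 male, 6 female), fasted 12 h. Single intragastric dose of a suspension in 5% CMC-Na. Deaths, behaviour (lethargy, clonic convulsion, anorexia, ruffled fur) and body weight followed for one week and compared with vehicle controls.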

The species named for a further data set is Rattus norvegicus. Briefly: Hypouricemic activity in rat model of xanthine/potassium oxonate-induced acute hyperuricemia assessed as decrease in serum uric acid level relative to control. Format: functional. Also noted: scale not given: the % may be the effect or the level left.

Structures are written as SMILES. Some results are limits rather than exact numbers.

The IC50 is the midpoint of a concentration-inhibition curve. By Cmax is commonly meant the maximum level reached in the sampled fluid or tissue. One may read the half-life as the time in which the quantity being followed falls by half. One may read the Tmax as the time at which the peak concentration occurs. The term AUC(0-inf) denotes the area under the concentration-time curve extrapolated to infinity. The term MRT inf denotes the average time that molecules of a dose stay in the body. As usually defined, the AUC(0-t) is exposure summed from dosing to a finite time, without extrapolation to infinity.

In the case of `CC(Sc1nc2cccnc2n1-c1ccc(C2CC2)c2ccccc12)C(=O)O` (centres undefined), the IC50 in [1] was > 30 µM. Besides, the Activity with Mus musculus [2] was determined as 42.06%.

On to `O=C(CSc1nnc(Br)n1-c1ccc(C2CC2)c2ccccc12)NS(=O)(=O)c1ccc(F)cc1F`, for which the IC50 in data set [3] was 32.2 µM; in data set [1] it was 7.29 µM. The Activity in the data set on Mus musculus [2] is on record as 93.78%.

With `CC(Sc1nc2ncccc2n1-c1ccc(C#N)c2ccccc12)C(=O)O` (centres undefined), the Activity in the data set on Mus musculus [2] is recorded as 95.01%. The Ratio in the data set on Mus musculus [4] came out at 2.8.

Regarding `O=C(O)CSc1nnc(Br)n1-c1ccc(C2CC2)c2ccccc12`, the Activity result in data set [5] is “Toxic”; in data set [6], “Toxic”; in data set [7], “Toxic”; in data set [8] it was “Toxic”; in [9] it was “Toxic”; in [22] it was “Non-Toxic”. Further, the Activity entry in data set [23], in [24], in data set [25], in data set [26], in data set [27] and in data set [28] was “Non-Toxic” in each case. Also, the Activity entry in [29] was “Toxic”; in the data set filed under Rattus norvegicus, 52.99%; with Mus musculus [2] it was 27.06%. Moreover, the Cmax in data set [10] came to 26500 ng/mL; in [16], 1500 ng/mL. Besides, the half-life was 7.46 h in [11] and 3.08 h in data set [18]. Further, the results for the Tmax in data set [12] and in data set [17] were 1 h and 0.667 h, respectively. Besides, the results for the area under the curve AUC(0-inf) in [13] and in [20] were 145000 ng·h/mL and 7120 ng·h/mL, respectively. In addition, the mean residence time MRT inf in data set [14] was determined as 6.35 h; in data set [19] it was 5.09 h. The values for the AUC(0-t) in [15] and in [21] were 144000 ng·h/mL and 7080 ng·h/mL, respectively.

The values above are taken from ChEMBL document CHEMBL4665798, “Novel Human Urate Transporter 1 Inhibitors as Hypouricemic Drug Candidates with Favorable Druggability” (J Med Chem, 2020).
